Active and inactive are the calls of the source. No rule for the calls is given here.
Experiments:
Experiment in all cases: calcium influx via other TRP channels, profiling panel, selectivity assay for TRPML3 agonist project, cell-based, Fura-2 calcium ratio, transfected HEK293, SAR round 1 (AID 2770)
[1] = test system: HEK cells; settings: at 10 µM, stronger effect = higher value
Outline: (§1)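 System: HEK293 cells transiently expressing human, mouse or zebrafish TRP channels, or mock-transfected; Quantity: 20-30 cells imaged per experiment; Medium: HEPES-buffered bath solution at pH 7.4; Schedule: compound perfusion 20-25 h post-transfection, then 2 min calcium imaging; Measured by: ratiometric fluorescence imaging with 4 µM fura-2-AM calcium dye; Replication: n ≥3 independent experiments.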

[2] = molecular target: Ion channel NompC (Danio rerio) (UniProt Q7T1G6); settings: drTRPN1
Outline: as §1

[3] = molecular target: Mucolipin-1 (Homo sapiens) (UniProt Q9GZU1)
Outline: as §1

[4] = test system: hTRPA1
Outline: as §1

[5] = test system: hTRPC3
Outline: as §1

[6] = test system: hTRPM2
Outline: as §1

[7] = test system: mTRPML2 (mucolipin 2)
Outline: as §1

[8] = test system: mTRPV2
Outline: as §1

[9] = hTRPML1 (NC) plasma membrane variant

Measured: Fura-2 340/380 ratio change

Sequence of Mucolipin-1 (Homo sapiens) (Q9GZU1 whole entry, looked up): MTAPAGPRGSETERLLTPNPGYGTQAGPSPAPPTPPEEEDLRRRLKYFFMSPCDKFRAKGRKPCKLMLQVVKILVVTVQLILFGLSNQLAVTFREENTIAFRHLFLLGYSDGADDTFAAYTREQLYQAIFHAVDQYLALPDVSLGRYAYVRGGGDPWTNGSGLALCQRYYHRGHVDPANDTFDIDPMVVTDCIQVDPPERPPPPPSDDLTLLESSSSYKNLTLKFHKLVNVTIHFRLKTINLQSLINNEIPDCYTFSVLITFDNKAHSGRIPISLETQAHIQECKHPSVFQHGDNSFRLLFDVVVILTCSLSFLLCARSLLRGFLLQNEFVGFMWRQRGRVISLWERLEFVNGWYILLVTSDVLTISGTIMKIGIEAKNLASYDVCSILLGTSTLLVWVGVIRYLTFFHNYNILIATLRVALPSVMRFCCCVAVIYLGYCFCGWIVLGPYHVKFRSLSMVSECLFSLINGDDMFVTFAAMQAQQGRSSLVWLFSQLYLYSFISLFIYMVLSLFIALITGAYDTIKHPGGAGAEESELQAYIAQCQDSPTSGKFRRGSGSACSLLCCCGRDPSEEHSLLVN

CCOc1ccc(S(=O)(=O)N2CCCCCC2)c2ccccc12
inactive: [1] -0.011 | [2] inactive; selective for TRPML3 | [3]; hTRPML1 inactive; selective for TRPML3 | [3]; [9] inactive; selective for TRPML3 | [4] inactive; selective for TRPML3 | [5] inactive; selective for TRPML3 | [6] inactive; selective for TRPML3 | [7] inactive; selective for TRPML3 | [8] inactive; selective for TRPML3

CC1CCN(S(=O)(=O)c2ccc(C(C)C)cc2)CC1
inactive: [1] -0.008 | [2] inactive; selective for TRPML3 | [3]; hTRPML1 inactive; selective for TRPML3 | [3]; [9] inactive; selective for TRPML3 | [4] inactive; selective for TRPML3 | [5] inactive; selective for TRPML3 | [6] inactive; selective for TRPML3 | [7] inactive; selective for TRPML3 | [8] inactive; selective for TRPML3

Cc1ccc(S(=O)(=O)n2nccc2-c2c(-c3ccc(Cl)cc3)noc2C)cc1
inactive: [1] -0.005 | [2] inactive; selective for TRPML3 | [3]; hTRPML1 inactive; selective for TRPML3 | [3]; [9] inactive; selective for TRPML3 | [4] inactive; selective for TRPML3 | [5] inactive; selective for TRPML3 | [6] inactive; selective for TRPML3 | [7] inactive; selective for TRPML3 | [8] inactive; selective for TRPML3
